Measurements pooled from the literature.
Lines come from different studies, so protocols differ.
Target: Ephrin type-A receptor 4 (EPHA4, Homo sapiens, UniProt P54764)

Compound | assay | setting | measurement | value
CCCS(=O)(=O)Nc1ccc(F)c(C(=O)c2c[nH]c3ncc(-c4ccc(Cl)cc4)cc23)c1F | enzyme activity, inhibitor | 1 µM | inhibition | < 10%
COc1cc(Cl)c(C(=O)N[C@@H](CN[C@H]2CC[C@@H](N)CC2)Cc2ccc(C#N)cc2)cc1-c1ccc(CN[C@H](C)c2ccc(C)cc2)o1 | enzyme activity, inhibitor | 1 µM | remaining activity | 99%
CC(C)(O)[C@H]1CC[C@H](Nc2ccc3ncc(-c4cccc(C(F)(F)F)c4)n3n2)CC1 | enzyme activity, inhibitor | 1 µM | remaining activity | 98.8%
Cc1ccc(C(=O)Nc2ccc(CN3CCN(C)CC3)c(C(F)(F)F)c2)cc1C#Cc1cnc2cccnn12 | cell-free assay | 23.5 nM | remaining signal | 22%
Cc1nc(N2CC[C@@H](O)C2)ncc1-c1cc(C(F)(F)F)cc2[nH]ncc12 | cell-free assay, competition with immobilised ligand | 1 µM | remaining binding | 100%
CN1CC(Oc2cnc(C#N)cc2-c2ccn3nc(NC(=O)C4CC4)cc3c2)C1 | enzyme activity, inhibitor | 1 µM | inhibition | 11%
COc1cc2ncnc(Nc3ccc(Oc4ccccc4)cc3C)c2cc1OC | enzyme activity, inhibitor | 1 µM | inhibition | 10%
CCCCN(CCCC)C(=O)CN1C[C@@H](c2cc(OC)c3c(c2)OCO3)[C@H](C(=O)O)[C@H]1CC(C)(C)CCC | cell-free assay, competition with immobilised ligand | 1 µM | remaining binding | 95.7%
COc1cc(Nc2cnc(C#N)c(O[C@H](C)CN(C)C)n2)ncc1-c1cnn(C)c1 | enzyme activity, inhibitor, radiometric | 1 µM | remaining activity | 73%
COc1ccc2cc(OCC3(C(=O)O)CN(C(=O)c4ccc(F)cc4)C3)ccc2c1 | cell-free assay, competition with immobilised ligand | 1 µM | remaining binding | 100%
CCN(CC)CCNC(=O)c1c(C)[nH]c(/C=C2\C(=O)Nc3ccc(F)cc32)c1C | enzyme activity, inhibitor | 10 µM | inhibition | 46%
Oc1cccc(-c2nc(N3CCOCC3)c3oc4ncccc4c3n2)c1 | enzyme activity, inhibitor | 10 µM | remaining activity | 103%
Cc1cc(NC(=O)c2cccc3cc(-c4cccc5[nH]nc(N)c45)ccc23)ccc1F | enzyme activity, inhibitor | 0.1 µM | activity vs control | 73%
Cc1noc([C@H]2C[C@@H](c3ccc(C(F)(F)F)cc3)CN(C(=O)N3CCS(=O)(=O)C3)C2)n1 | cell-free assay, competition with immobilised ligand | 1 µM | remaining binding | 100%
Cc1sc(C(=O)NC2COC2)cc1-n1cc(NC(=O)Nc2c(F)cccc2Cl)cn1 | enzyme activity, inhibitor | 10 µM | remaining activity | 116%
Cc1ccc(Nc2nccc(N(C)c3ccc4c(C)n(C)nc4c3)n2)cc1S(N)(=O)=O | enzyme activity, inhibitor | 10 µM | inhibition | 28%
Cn1nc(C(F)(F)F)cc1-c1cnc(N2CCc3cc(S(=O)(=O)Nc4c(F)cc(Cl)cc4F)cc(N4CCCC4=O)c32)nc1 | cell-free assay, competition with immobilised ligand | 1 µM | remaining binding | 97%
Cc1ccc(NC(=O)c2ccc(C)c(C(F)(F)F)c2)cc1C#Cc1nn(C2CCC(O)CC2)c2ncnc(N)c12 (stereo not shown) | cell-free assay | 10 µM | remaining signal | -2%
CC(C)(C)c1nc2c(s1)c1nc(N)ncc1c1ccc(NS(=O)(=O)c3c(F)cccc3F)c(F)c12 | enzyme activity, inhibitor, radiometric | 1 µM | remaining activity | 99%
O=C(NCCCC1CCCCC1)c1ccc(CNC(=O)c2cnn(-c3ccccc3)c2C(F)(F)F)cc1 | cell-free assay, competition with immobilised ligand | 0.1 µM | remaining binding | 70%
FC(F)c1nc2ccccc2n1-c1nc(N2CCOCC2)nc(N2CCOCC2)n1 | enzyme activity, inhibitor | 10 µM | remaining activity | 87%
N#CC1(c2ccccn2)CCN(Cc2cc(C(=O)N3CCCC3)c(=O)n3ccccc23)CC1 | cell-free assay, competition with immobilised ligand | 1 µM | remaining binding | 89%
CNC(=O)c1cc(Oc2ccc(NC(=O)Nc3ccc(Cl)c(C(F)(F)F)c3)cc2)ccn1 | enzyme activity, inhibitor | 10 µM | inhibition | 56%
CCS(=O)(=O)c1cc2cc(C[C@](O)(CC(C)(C)c3ccc(F)cc3C(N)=O)C(F)(F)F)[nH]c2cn1 | cell-free assay, competition with immobilised ligand | 1 µM | remaining binding | 100%
N#CCCc1ccc2c(c1)-c1[nH]c3ccc([N+](=O)[O-])cc3c1CC(=O)N2 | cell-free assay | 0.5 µM | remaining signal | 85.2%
